Laboratory results: ChEMBL document CHEMBL1944511, “Bakuchiol derivatives as novel and potent cytotoxic agents: a report” (Eur J Med Chem, 2012)

Key:
Format in all cases: functional
MCF7 = assay: Growth inhibition of human MCF7 cells at 1 uM after 48 hrs by sulpharhodamine B assay; conditions: MCF7, 48 h, read-out: GI
Outline: (§1)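 This is the SRB protein-stain assay on adherent cells in RPMI-1640/MEM with 10% FCS. Each compound in DMSO (vehicle <0.2%) was applied at a single fixed concentration for 48 h. Cells were fixed with TCA and stained with SRB, and the dye was solubilised in Tris and read at 570/620 nm. Percent growth inhibition is relative to vehicle-treated controls, reported as mean ± SD of three experiments run in triplicate.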

A549 = assay: Growth inhibition of human A549 cells at 1 uM after 48 hrs by sulpharhodamine B assay; conditions: A549, 48 h, read-out: GI; outline: as §1
PC-3 = assay: Growth inhibition of human PC3 cells at 1 uM after 48 hrs by sulpharhodamine B assay; conditions: PC-3, 48 h, read-out: GI; outline: as §1
HEp-2 = assay: Growth inhibition of human Hep2 cells at 1 uM after 48 hrs by sulpharhodamine B assay; conditions: HEp-2, 48 h, read-out: GI; outline: as §1
HL-60 = assay: Induction of apoptosis in human HL60 cells assessed as loss of mitochondrial membrane potential at 5 uM after 24 hrs by rodamine-123 staining-based flow cytometric analysis (reference value: 6%)

COc1cccc2c1C(=O)c1c(O)c3c(c(O)c1C2=O)C[C@@](O)(C(=O)CO)C[C@@H]3O[C@H]1C[C@H](N)[C@H](O)[C@H](C)O1 [DOXORUBICIN]
inhibition of growth at 1 µM (MCF7): 85%
inhibition of growth at 1 µM (A549): 76%

CO[C@@]12[C@H](COC(N)=O)C3=C(C(=O)C(C)=C(N)C3=O)N1C[C@@H]1N[C@@H]12 [MITOMYCIN]
inhibition of growth at 1 µM (PC-3): 70%
inhibition of growth at 1 µM (HEp-2): 78%

CC[C@@]1(O)C(=O)OCc2c1cc1n(c2=O)Cc2cc3ccccc3nc2-1 [CAMPTOTHECIN]
Activity (HL-60): 55.5%
